The source of these data is ChEMBL document CHEMBL1828513, “Overcoming human P-glycoprotein-dependent multidrug resistance with novel dihydro-β-agarofuran sesquiterpenes” (Eur J Med Chem, 2011).

The target of series [1] is T1, ATP-dependent translocase ABCB1 (Homo sapiens, UniProt P08183). Nature of the series: Inhibition of human MDR1 expressed in mouse NIH-3T3 cells assessed as daunomycin efflux after 30 mins by flow cytometry. Format: cell-based, NIH3T3. The procedure, abridged: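 MDR1-G185-transfected NIH-3T3 cells in log phase were seeded 24 h beforehand at 10^5 cells/well. They were incubated 30 min at 37 °C in DMEM + 10% iFBS with 2 µM daunomycin and varied sesquiterpene concentrations, washed in ice-cold PBS, trypsinized, and read for single-cell fluorescence by flow cytometry.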
In general terms: Flow cytometry measures light scatter and fluorescence of single cells or particles in a stream.

Series [2] has as its target T2, MDR1 (ABCB1, P-glycoprotein) (Homo sapiens, UniProt P08183). Nature of the series: (§1) Inhibition of human MDR1 expressed in mouse NIH-3T3 cells assessed as daunomycin efflux at 10 uM after 30 mins by flow cytometry. Format: cell-based, NIH3T3. The note with it: mouse NIH-3T3 cells expressing human MDR1, probe daunomycin.
Series [3] addresses T2, MDR1 (ABCB1, P-glycoprotein). The series can be described thus: Inhibition of human MDR1 expressed in mouse NIH-3T3 cells assessed as daunomycin efflux at 10 uM after 30 mins by flow cytometry relative to control. The format is cell-based, NIH3T3. The note with it: mouse NIH-3T3 cells expressing human MDR1, probe daunomycin, read-out: Imax. The procedure, abridged: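 Transfected MDR1-G185 NIH-3T3 cells were seeded 24 h prior at 10^5 cells/well. They were co-incubated 30 min at 37 °C in DMEM + 10% iFBS with 2 µM daunomycin and 10 µM sesquiterpene, then washed in ice-cold PBS, trypsinized and read by flow cytometry. Retention is expressed relative to 5 mM ortho-vanadate (100% Pgp inhibition). Mean ± S.D. of three independent experiments in triplicate.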

The nature of series [4]: Intrinsic toxicity in wild type mouse NIH/3T3 cells assessed as cell growth at 10 uM relative to control. Format: cell-based, NIH3T3. The note with it: wild type NIH/3T3 cells, read-out: Activity. The method, boiled down: (§2)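 Parental NIH-3T3 and MDR1-G185-transfected cells were cultured in DMEM with 10% heat-inactivated FBS, 2 mM L-glutamine and penicillin/streptomycin. Cells were exposed to 10 µM compound. Growth is reported as percent of untreated control. Mean ± S.D. of three independent experiments in triplicate.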

Series [5] in a line: Intrinsic toxicity in mouse NIH/3T3 cells expressing human MDR1 assessed as cell growth at 10 uM relative to control. Format: ADME, cell-based, NIH3T3. To be noted: read-out: Activity. The method, boiled down:
as §2

Series [6] concerns the target T1, ATP-dependent translocase ABCB1. The series is described as §1. The format is cell-based, NIH3T3. To be noted: nih3t3, 0.5 h, 10 µM.

T2 sequence (P08183 whole entry): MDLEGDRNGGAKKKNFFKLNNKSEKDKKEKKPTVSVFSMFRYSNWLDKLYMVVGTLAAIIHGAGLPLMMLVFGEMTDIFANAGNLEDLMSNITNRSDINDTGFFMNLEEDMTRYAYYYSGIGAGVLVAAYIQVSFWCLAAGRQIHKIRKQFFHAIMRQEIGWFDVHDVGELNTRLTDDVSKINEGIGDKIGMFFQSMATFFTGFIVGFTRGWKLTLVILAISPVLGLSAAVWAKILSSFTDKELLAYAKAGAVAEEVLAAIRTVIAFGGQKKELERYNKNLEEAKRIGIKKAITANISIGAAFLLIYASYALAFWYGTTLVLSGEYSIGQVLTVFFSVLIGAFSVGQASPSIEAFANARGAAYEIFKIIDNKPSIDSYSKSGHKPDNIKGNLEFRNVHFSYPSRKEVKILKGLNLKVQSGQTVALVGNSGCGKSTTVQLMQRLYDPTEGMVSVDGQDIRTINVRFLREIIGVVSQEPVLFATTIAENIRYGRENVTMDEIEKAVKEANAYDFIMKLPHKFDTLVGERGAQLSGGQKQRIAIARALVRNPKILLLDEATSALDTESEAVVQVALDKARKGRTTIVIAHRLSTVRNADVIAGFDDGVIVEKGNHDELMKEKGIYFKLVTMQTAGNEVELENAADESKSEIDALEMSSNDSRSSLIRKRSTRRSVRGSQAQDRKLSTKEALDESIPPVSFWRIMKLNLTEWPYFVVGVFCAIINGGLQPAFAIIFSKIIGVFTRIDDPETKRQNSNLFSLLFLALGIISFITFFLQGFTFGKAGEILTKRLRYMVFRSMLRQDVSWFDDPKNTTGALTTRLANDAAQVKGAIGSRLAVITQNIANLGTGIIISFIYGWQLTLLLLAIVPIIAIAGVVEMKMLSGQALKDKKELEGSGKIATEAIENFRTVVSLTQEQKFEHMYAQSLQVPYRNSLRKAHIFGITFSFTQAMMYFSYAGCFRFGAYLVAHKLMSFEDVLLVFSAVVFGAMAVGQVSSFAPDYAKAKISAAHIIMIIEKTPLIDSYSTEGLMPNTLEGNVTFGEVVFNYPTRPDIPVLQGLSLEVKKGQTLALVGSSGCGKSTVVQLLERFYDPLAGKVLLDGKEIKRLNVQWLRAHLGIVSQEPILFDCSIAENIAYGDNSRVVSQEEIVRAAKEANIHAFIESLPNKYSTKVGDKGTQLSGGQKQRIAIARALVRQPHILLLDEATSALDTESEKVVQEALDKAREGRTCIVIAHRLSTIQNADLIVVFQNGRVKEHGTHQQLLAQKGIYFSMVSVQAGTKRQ
T1 sequence (P08183 whole entry): as above

In general, Ki refers to a dissociation constant, usually derived from enzyme kinetics or from competition with a known ligand. Turning to `CC(=O)OC[C@]12[C@@H](OC(=O)c3ccoc3)C[C@@H]3[C@@H](OC(=O)c4ccccc4)[C@]1(OC3(C)C)[C@@](C)(O)C[C@H](OC(=O)c1ccccc1)[C@@H]2OC(C)=O`, the Ki in series [1] was 0.34 µM. For the same molecule, the inhibition at 0.5 h, 10 µM is 70% in series [2] and over 90% in series [3]. Further, the viability at 10 µM in series [4] turned out to be 82.1%; in series [5], 84.3%.
On the same counts, the results for `CC(=O)OC[C@]12[C@@H](OC(=O)c3ccoc3)C[C@@H]3[C@@H](OC(=O)c4ccccc4)[C@]1(OC3(C)C)[C@@](C)(O)C[C@H](OC(C)=O)[C@@H]2OC(C)=O` are 0.59 µM, 70%, over 90%, 92.4% and 87.8%.
Consider `CC(=O)OC[C@]12[C@@H](OC(=O)c3ccoc3)C[C@@H]3[C@@H](OC(=O)c4ccccc4)[C@]1(OC3(C)C)[C@@](C)(O)C[C@H](O)[C@@H]2OC(C)=O`, for which the “inhibition (INH)” value in series [6] is “Active”.
With `CC(=O)OC[C@]12[C@@H](OC(=O)c3ccccc3)C[C@@H]3[C@@H](OC(=O)c4ccccc4)[C@]1(OC3(C)C)[C@@](C)(O)C[C@H](O)[C@@H]2OC(C)=O`, the Ki in series [1] amounted to 0.47 µM. Further, the figures for the inhibition at 0.5 h, 10 µM in series [2] and in series [3] were 70% and over 90%, respectively. In addition, the viability at 10 µM in series [4] was 84.4%; in series [5] it was 105%.
Take `CC(=O)OC[C@]12[C@@H](OC(=O)c3ccoc3)C[C@@H]3[C@@H](OC(C)=O)[C@]1(OC3(C)C)[C@@](C)(O)C[C@H](OC(C)=O)[C@@H]2OC(C)=O`: in series [6], the “inhibition (INH)” value is recorded as “Active”.
On to `CC(=O)OC[C@]12[C@@H](OC(=O)c3ccccc3)C[C@@H]3[C@@H](OC(=O)c4ccccc4)[C@]1(OC3(C)C)[C@@](C)(O)C[C@H](OC(C)=O)[C@@H]2OC(C)=O`, for which, in series [1], the Ki came out at 0.39 µM. Moreover, the figures for the inhibition at 0.5 h, 10 µM in series [2] and in series [3] were 70% and over 90%, respectively. Also, the viability at 10 µM in series [4] is 76.7%; in series [5] it was 77.2%.
As for `CC(=O)OC[C@]12[C@@H](OC(=O)c3ccoc3)C[C@@H]3[C@@H](OC(=O)c4ccoc4)[C@]1(OC3(C)C)[C@@](C)(O)C[C@H](OC(C)=O)[C@@H]2OC(C)=O`, in series [1], the Ki came to 0.51 µM. For the same molecule, the inhibition at 0.5 h, 10 µM in series [2] is 70%; in series [3] it was over 90%. Moreover, the viability at 10 µM worked out at 92% in series [4] and 82.9% in series [5].
On the same counts, the results for `CC(=O)O[C@H]1[C@@H](OC(=O)c2ccccc2)C[C@](C)(O)[C@]23OC(C)(C)[C@H](C[C@H](OC(=O)c4ccoc4)[C@]12C)[C@H]3OC(=O)c1ccccc1` are 0.38 µM, 70%, over 90%, 108% and 98%.
As for `CC(=O)O[C@H]1[C@H](OC(=O)c2ccoc2)[C@@]2(C)[C@@H](OC(=O)c3ccccc3)C[C@@H]3C[C@]2(OC3(C)C)[C@@](C)(O)[C@H]1OC(C)=O`, the “inhibition (INH)” value in series [6] was “Active”.
As for `CC(=O)O[C@@H]1[C@H](OC(C)=O)[C@@H](C)[C@@]23C[C@@H](C[C@H](OC(=O)c4ccccc4)[C@]2(C)[C@H]1OC(=O)c1ccoc1)C(C)(C)O3`, in series [1], the Ki was found to be 0.64 µM. The inhibition at 0.5 h, 10 µM in series [2] was 70%; in series [3], over 90%. Further, the viability at 10 µM in series [4] worked out at 91.8%; in series [5], 92.4%.
As to `CC(=O)O[C@@H]1C[C@](C)(O)[C@@]23C[C@@H](C[C@H](OC(=O)c4ccccc4)[C@]2(C)[C@H]1OC(=O)c1ccoc1)C(C)(C)O3`, the “inhibition (INH)” value in series [6] is “Active”.
The same measure, in the same setting: the result for `CC(=O)O[C@@H]1C[C@](C)(O)[C@@]23C[C@@H](C[C@H](OC(=O)c4ccoc4)[C@]2(C)[C@H]1OC(=O)c1ccoc1)C(C)(C)O3` reads “Active”.
Turning to `CC(=O)O[C@@H]1C[C@](C)(O)[C@@]23C[C@@H](C[C@H](OC(=O)/C=C/c4ccccc4)[C@]2(C)[C@H]1OC(=O)c1ccoc1)C(C)(C)O3`, the Ki in series [1] is 0.57 µM. Moreover, the inhibition at 0.5 h, 10 µM in series [2] was 70%; in series [3], over 90%. Also, the viability at 10 µM in series [4] worked out at 86%; in series [5], 100%.
For the molecule `CC(=O)O[C@@H]1C[C@@H](C)[C@@]23C[C@@H](C[C@H](OC(=O)c4ccccc4)[C@]2(C)[C@H]1OC(=O)c1ccoc1)C(C)(C)O3`, the “inhibition (INH)” value in series [6] was “Active”.
With `CC1(C)O[C@]23C[C@H]1C[C@H](OC(=O)c1ccccc1)[C@]2(C)[C@@H](OC(=O)c1ccoc1)CC[C@]3(C)O`, in series [6], the “inhibition (INH)” value was “Active”.
As to `CC(=O)OC[C@]12[C@@H](OC(=O)c3ccccc3)C[C@@H]3[C@@H](OC(C)=O)[C@]1(OC3(C)C)[C@@](C)(O)C[C@H](OC(C)=O)[C@@H]2OC(C)=O`, the “inhibition (INH)” value in series [6] is recorded as “Active”.
In the case of `COc1ccc(CCN(C)CCCC(C#N)(c2ccc(OC)c(OC)c2)C(C)C)cc1OC` (centres undefined), the viability at 10 µM in series [5] is 79.2%.
